Compound activity: PubChem, The Scripps Research Institute Molecular Screening Center
Hits are enriched below; roughly 4% of the tested compounds scored in any of these assays.
CHO parental Ca = ATP-evoked calcium signal inhibitors, parental CHO, primary screen, counter-screen for OX1R antagonist project, cell-based, fluorescence, Fluo-8 calcium dye | 0.63% of 330,000 active | parental CHO-K1, ATP-induced calcium, Fluo-8 fluorescence | inhibition, % at 5.6 µM;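 active means inhibition above that plate's mean sample inhibition plus 3 SD, cut at about 26% in these data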
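Assay system: parental CHO cells; Read-out basis: percent inhibition of ATP-evoked calcium rise, normalized to controls; Benchmarks: ATP and no-ATP DMSO wells; Compound dosing: single nominal dose of 5.6 µM per compound; Signal: Fluo-8 calcium dye fluorescence; Also added: ATP as calcium-mobilizing challenge; Repeats: singlicate.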
TAAR1 antagonist = human TAAR1 antagonists, primary screen, Fluo-8 calcium fluorescence, CHO RD-HGA16 cells; 1.5% of 360,000 active; inhibition, % at 3 µM; antagonist;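 active means inhibition above a per-plate cutoff, the mean inhibition of test compounds on that plate plus 3 SD, cut at about 49% in these data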
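Test system – hTAAR1-expressing CHO RD-HGA16 cells, Gα16-coupled · Reagent – β-PEA at EC80 concentration, post-compound challenge · Compound dosing – 3 µM, single point · Timing – 140 s kinetic read after compound, 140 s after agonist · Detection – Fluo-8 intracellular calcium dye fluorescence, real-time kinetic reads · Control set – DMSO and EC80 PEA controls · Repeats – n of 1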
TAAR1 ag = human TAAR1 agonists, primary screen, Fluo-8 calcium fluorescence, CHO RD-HGA16 cells; Trace amine-associated receptor 1 (Homo sapiens), Q96RJ0; vehicle wells 0%, saturating PEA agonist 100%; activation, % at 3 µM; 0.99% of 360,000 active; AID 624467, 2012;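 active means activation above the mean activation of all test compounds in the run plus 3 SD, cut at about 38% in these data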
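test system = CHO RD-HGA16 cells carrying human TAAR1 plus Gα16 | schedule = 17-24 h seeding, 75 min 37 °C dye, 30 min RT | compound dosing = 3 µM single concentration | control set = DMSO and PEA EC100 | replicates = n 1 | signal = Fluo-8 fluorescence, 5 s baseline then 140 s kinetic read | measure = percent activation vs PEA EC100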
OX1R antag-1 = OX1R (HCRTR1) antagonists, primary screen, fluorescence, CHO/OX1R cells, Fluo-8 calcium, orexin A | 0.43% of 330,000 active | Orexin/Hypocretin receptor type 1 (Homo sapiens), O43613 | inhibition, % at 5 µM | Fluo-8 calcium fluorescence;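 active means inhibition above its plate's threshold, mean inhibition of all tested compounds on the plate plus 3 SD, cut at about 37% in these data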
Target sequence (O43613 whole entry, looked up): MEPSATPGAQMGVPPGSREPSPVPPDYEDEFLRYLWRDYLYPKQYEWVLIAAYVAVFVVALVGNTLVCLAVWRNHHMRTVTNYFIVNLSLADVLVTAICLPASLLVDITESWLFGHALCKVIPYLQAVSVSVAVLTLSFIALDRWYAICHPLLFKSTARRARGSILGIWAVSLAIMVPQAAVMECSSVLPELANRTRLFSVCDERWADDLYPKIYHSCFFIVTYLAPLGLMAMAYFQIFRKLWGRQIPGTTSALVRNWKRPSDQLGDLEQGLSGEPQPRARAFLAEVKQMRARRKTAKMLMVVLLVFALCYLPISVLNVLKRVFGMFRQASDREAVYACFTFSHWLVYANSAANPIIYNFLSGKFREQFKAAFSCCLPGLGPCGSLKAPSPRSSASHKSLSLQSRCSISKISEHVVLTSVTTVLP
OX1R antag-2 = antagonists of human orexin 1 receptor (OX1R); Orexin/Hypocretin receptor type 1 (Homo sapiens), O43613; OX1R-expressing cells, FRET antagonist read-out; inhibition, % at 6.6 µM; 1.8% of 330,000 active; in the data active means inhibition mostly above about 38%, no sharp cut-off; inactive means mostly below about 40%
Each line names hits and unclear results; the compound was inactive in the other large screens; ! = repeats disagree.

Cc1ccc(C(=O)CCC(=O)OCC(=O)N2c3ccccc3NC(=O)C2(C)C)cc1	none (no result: CHO parental Ca, OX1R antag-1, OX1R antag-2)
C=CCc1cccc2cc(C(=O)N(CC)CC)c(=O)oc12	TAAR1 antagonist 106
O=C(O)CCNS(=O)(=O)c1cccc2nsnc12	none
O=C(NC(=S)Nc1ccc(C(=O)N2CCOCC2)cc1)c1ccc([N+](=O)[O-])cc1	none
Cc1csc(N/N=C/c2ccc(O)c([N+](=O)[O-])c2)n1	none
O=C(COc1ccccc1)Nc1cccc(-c2nc3ccccc3[nH]2)c1	TAAR1 antagonist 49
COc1ccccc1CNC(=O)CSC(=S)N1CCCC1	none
O=[N+]([O-])c1cccc(-c2c(-c3ccccc3)ncc3cc(F)ccc23)c1	none
c1csc(-c2nc3nc4ccccc4nc3n2Cc2ccc3c(c2)OCO3)c1	none
CC1CCc2nc(NC(=O)C3COc4ccccc4O3)sc2C1 (stereo not given)	OX1R antag-2 39.1
O=C(/C=C/c1cccc(C(F)(F)F)c1)Nc1cccc(C(F)(F)F)c1	OX1R antag-2 35.7
CN(c1cccnc1)c1ccc(NC(=O)Cc2c[nH]c3ccccc23)cc1-c1cccnc1F	none (no result: CHO parental Ca, OX1R antag-1, OX1R antag-2)
COc1ccccc1NC(=O)COC(=O)c1ccc2c(c1)nc(C)n2-c1ccccc1	none
CCCOC(c1ccccc1)(c1ccccc1)C(Oc1nc(C)cc(C)n1)C(=O)O (stereo not given)	none
CN(C)C(/C=C/Nc1cccc([N+](=O)[O-])c1)=C(C#N)C#N	OX1R antag-2 50.5
CC(NCc1ccc(S(N)(=O)=O)cc1)C(=O)Nc1cc([N+](=O)[O-])ccc1Cl (stereo not given)	none
Cc1ccc(-c2cc(C(=O)Nc3ccncc3)c3ccccc3n2)cc1	none
N=C1S/C(=C\c2ccc(-c3cccc(Cl)c3)o2)C(=O)N1c1nccs1	none
COCOc1ccc(-c2oc3c(C/C=C(\C)CCC=C(C)C)ccc(O)c3c(=O)c2OCOC)c(OCOC)c1	none (no result: TAAR1 antagonist, TAAR1 ag)
Cn1cccc1/C=C(\C#N)C(N)=S	none
O=C(Cn1cnc2c(NCc3ccccc3)ncnc21)NCCc1cc2ccccc2[nH]1	OX1R antag-2 34.1
Cc1ccccc1NC(=S)NCc1ccc(F)cc1	none
C=CCNC(=O)c1ccc([N+](=O)[O-])c(Cl)c1	none
O=C(O)c1cccc2c1C(=O)c1ccc(Cl)cc1S2(=O)=O	OX1R antag-2 39.2
Nc1c(C(=O)NCc2ccccc2)nnn1Cc1ccc(F)cc1	TAAR1 ag 41
NC(=O)c1nnn(-c2ccc([N+](=O)[O-])cc2)c1-c1ccccc1	OX1R antag-2 43.5
CCCOC(=O)c1ccc(NC(=O)c2cc(Cl)ccc2OC)cc1	OX1R antag-2 66.5
Cc1cc(-c2nnc(SCC(=O)Nc3ccccc3C(F)(F)F)o2)c(C)n1-c1ccccc1	TAAR1 ag 42
O=C(C[C@@H]1C/C=C\C[C@@H](NC(=O)OCC2c3ccccc3-c3ccccc32)C(=O)OCCNC1=O)N[C@@H](CO)Cc1ccccc1	none
COC(=O)C1CCCCN1C(=O)c1cc(COc2cccc3cnccc23)on1 (stereo not given)	CHO parental Ca 54
Cc1noc(/C=C/Nc2ccc(F)cc2F)c1[N+](=O)[O-]	none
